Data on 12 compounds can be found in article PMC10157846 (ACS Omega, 2023).

The subject of data set [1] is GFP-ODC. As to the kind of experiment: Cell-based GFP-ODC AlphaLISA. Conditions: for reduction of the GFP-ODC AlphaLISA signal: 8-point titration, fresh powder stocks; for IC50: Homo sapiens, HEK-293T, read-out: IC50 of the AlphaLISA signal. More on the design: species or system human. A digest of the protocol: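 HEK-293T cells stably expressing GFP-ODC, from a flow-sorted medium-GFP expressor pool, were plated at 10,000 cells/well in phenol red-free DMEM and dosed with compound or DMSO at plating. Cells were lysed in Surefire lysis buffer with shaking for 30 min at RT. Biotinylated anti-ODC plus anti-GFP acceptor bead (10× mix) went on for 1 h in the dark, then streptavidin donor bead for 30 min. Alpha signal read. Wells without anti-ODC served as negative control.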

Data set [2] in a line: Cell viability, parallel CellTiter-Glo assay. The format is cell-based, human. The note with it: human, HEK-293T cells stably expressing GFP-ODC. In general terms: ATP-based viability assays read luminescence as a measure of living cells.
The test system of another data set is HEK-293T cells. As to the kind of experiment: Cell viability, parallel CellTiter-Glo assay. The note with it: HEK-293T cells stably expressing GFP-ODC, 8-point titration. The format is cell-based, human.
The subject of another data set is 26S proteasome. As to the kind of experiment: Small peptide. In kind it is biochemical. The note with it: only at the highest concentration.
For data set [3], the system named is GFP-ODC. As to the kind of experiment: Cellular degradation of GFP-ODC. Conditions: 16 h, HEK-293T stably expressing GFP-ODC. The format is cell-based, human. A digest of the protocol:
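HEK-293T stably expressing GFP-ODC were grown to 80% confluency in 60 mm plates and treated 16 h with compound or DMSO. Controls: 5 μM bortezomib, 20 μM chlorpromazine. Cells were pelleted, PBS-washed and lysed in RIPA with protease inhibitors (20 min on ice). Western blot followed; only the full-length 75 kDa GFP-ODC band was quantified, in triplicate.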

The subject of data set [4] is human constitutive 20S proteasome. As to the kind of experiment: Small peptide. In kind it is biochemical. Conditions: for max fold increase, chymotrypsin-like site: Suc-LLVY-AMC; for max fold increase, caspase-like site: Z-LLE-AMC. The essentials: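 Human constitutive 20S proteasome (1 nM) in 38 mM Tris-HCl, 100 mM NaCl, pH 7.8 was preincubated with compound (8-point, 1.25–80 μM) at 37 °C. AMC substrates were added alone (final Suc-LLVY-AMC 20 µM, Z-LLE-AMC 20 µM, Boc-LRR-AMC 40 μM) or combined (6.67 μM each final). Fluorescence (380/460 nm) was read over 1 h at 37 °C. Hydrolysis rate was expressed as fold change versus vehicle.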

Data set [5] in a line: Solubility observed in the AlphaLISA dose response. The format is physicochemical. The note with it: at higher concentrations of the dose response. In general terms: Bead proximity is the source of the signal in Alpha formats.
The subject of data set [6] is purified human 20S proteasome. As to the kind of experiment: In vitro degradation of α-synuclein by purified 20S proteasome. The format is biochemical. The note with it: 3 h, compared to untreated proteasome. The essentials: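 Purified human 20S proteasome in 50 mM HEPES, 5 mM DTT, pH 7.2 was preincubated with compound or DMSO for 45 min at 37 °C. Purified α-synuclein was then added and incubated 3 h at 37 °C; final reaction was 0.3 μM α-synuclein and 10 nM proteasome. GAPDH (0.5 μM) was added as loading control. α-Synuclein remaining was quantified by western blot versus DMSO.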

The next data set has as its system EGFR. Conditions: read-out: IC50 for EGFR tyrosine kinase inhibition; reported value; cited from earlier work.
The subject of another data set is K48 ubiquitin. As to the kind of experiment: Cellular K48 ubiquitin levels. In kind it is cell-based, human. The note with it: same cell lysates as the GFP-ODC western blot. For orientation: A western blot detects proteins with antibodies after separation by electrophoresis.
[7] abbreviates: combination of the three fluorogenic peptide probes.

Turning to `CC(C)[C@]12O[C@H]1[C@@H]1O[C@]13[C@]1(O[C@H]1C[C@H]1C4=C(CC[C@@]13C)C(=O)OC4)[C@@H]2O` [triptolide], the “reduction of the GFP-ODC AlphaLISA signal” value (“reduction” for short) in the data set with GFP-ODC [1] was “significantly decreased the AlphaLISA signal but not in a dose-dependent manner”.
With `CCN(CC)CCNc1ccc(CO)c2sc3ccccc3c(=O)c12` [Hycanthone], in the data set with GFP-ODC [1], the IC50 (as a rule, the concentration that gives 50% inhibition) is 15.1 µM. Besides, it took 69.7 µM to reach half-maximal cytotoxicity in [2] (CC50).
For `O=C(N/N=C/c1ccc([N+](=O)[O-])o1)c1ccc(O)cc1` [nifuroxazide], the cell cytotoxicity entry in the data set with HEK-293T cells is “low cytotoxicity”.
`CC(C)C[C@H]1C(=O)N2CCC[C@H]2[C@]2(O)O[C@](NC(=O)[C@@H]3C=C4c5cccc6[nH]c(Br)c(c56)C[C@H]4N(C)C3)(C(C)C)C(=O)N12` [bromocriptine]: the “reduction” value in the data set on GFP-ODC [1] is “did not reduce the AlphaLISA signal below 50% (Figure S2) or did not reduce the AlphaLISA signal without significant cell death”.
As to `CN(C)CCCN1c2ccccc2Sc2ccc(Cl)cc21` [CPZ, chlorpromazine], the “activation of the 26S proteasome” value in the data set with 26S proteasome came out at 2 fold. In the data set on GFP-ODC [3] (20 μM compound), the “full-length GFP-ODC remaining” value amounted to 97%. Besides, the “overall max fold increase of 20S proteasome activity” value (“overall max fold increase” below) in data set [4] (setting [7]) is 6.3 fold. In data set [4] (individual fluorogenic peptide substrates), the “catalytic sites of the 20S proteasome activated” value is on record as “only activated the chymotrypsin-like site”.
Take `COC(=O)C[C@](O)(CCCC(C)(C)O)C(=O)O[C@@H]1C(OC)=C[C@]23CCCN2CCc2cc4c(cc2[C@H]13)OCO4` [homoharringtonine]: in the data set with GFP-ODC [1], the “reduction” value is “significantly decreased the AlphaLISA signal but not in a dose-dependent manner”.
For `C#Cc1cccc(Nc2ncnc3cc(OCCOC)c(OCCOC)cc23)c1` [erlotinib], the IC50 was 5.4 µM in the data set with GFP-ODC [1] and 0.002 µM in the data set with EGFR. In addition, the “activation of the 26S proteasome” value in the data set on 26S proteasome is reported as 2.5- to 3 fold. Besides, in data set [5], the solubility result was “poor solubility at higher concentrations”. Besides, in the data set on HEK-293T cells, the cell cytotoxicity result was “no significant cell cytotoxicity”. Moreover, the “full-length GFP-ODC remaining” value in the data set with GFP-ODC [3] (10 μM compound) is 34%; in the data set with GFP-ODC [3] (20 μM compound) it was 16%. Besides, the α-synuclein remaining in [6] (10 μM compound) turned out to be 68%; in [6] (20 μM compound), 48%. Moreover, in data set [4] (Boc-LRR-AMC), the “max fold increase, trypsin-like site” value is 5.9 fold. Also, the “max fold increase, chymotrypsin-like site” value in data set [4] is recorded as 5.1 fold. The “max fold increase, caspase-like site” value in [4] was 3.1 fold. Moreover, the “overall max fold increase” value in data set [4] (setting [7]) came to 5.7 fold. Further, in [4] (combination of the three fluorogenic peptide probes, 1 nM 20S), the “EC200, concentration at which the rate of proteolysis was doubled compared to the vehicle control” value was 12 µM. The “effect on K48 ubiquitin / levels of ubiquitinylated proteins” value in the data set with K48 ubiquitin is recorded as “no impact on the levels of ubiquitinylated proteins”.
Take `CCN(CC)CCCC(C)Nc1c2ccc(Cl)cc2nc2ccc(OC)cc12` (centres unmarked) [Quinacrine]: the IC50 in the data set with GFP-ODC [1] is 4.8 µM.
As to `COc1cc2nc(N3CCN(C(=O)c4ccco4)CC3)nc(N)c2cc1OC` [prazosin], the “reduction” value with GFP-ODC [1] is listed as “did not reduce the AlphaLISA signal below 50% (Figure S2) or did not reduce the AlphaLISA signal without significant cell death”. In addition, the “activation of the 26S proteasome” value with 26S proteasome is 2.5- to 3 fold. In the data set with GFP-ODC [3] (20 μM compound), the “full-length GFP-ODC remaining” value is 84%. In data set [4], the “max fold increase, chymotrypsin-like site” value was determined as 3.5 fold and the “max fold increase, caspase-like site” value was determined as 5.8 fold. Besides, the “overall max fold increase” value in [4] (setting [7]) was 4.5 fold.
Take `CC(=O)S[C@@H]1CC2=CC(=O)CC[C@]2(C)[C@H]2CC[C@@]3(C)[C@@H](CC[C@@]34CCC(=O)O4)[C@H]12` [spironolactone]: the cell cytotoxicity result in the data set on HEK-293T cells is “low cytotoxicity”.
In the case of `CN1CCN(CC/C=C2/c3ccccc3Sc3ccc(S(=O)(=O)N(C)C)cc32)CC1` [thiothixene], in the data set on GFP-ODC [1], the “reduction” value is given as “did not reduce the AlphaLISA signal below 50% (Figure S2) or did not reduce the AlphaLISA signal without significant cell death”.
The same measure, in the same setting: for `CNCCC(Oc1ccc(C(F)(F)F)cc1)c1ccccc1` (centres unmarked) [fluoxetine] the value was “did not reduce the AlphaLISA signal below 50% (Figure S2) or did not reduce the AlphaLISA signal without significant cell death”.
